Experimental findings from ChEMBL document CHEMBL2029265, “2-(Pyrrolidin-1-yl)ethyl-3,4-dihydroisoquinolin-1(2H)-one derivatives as potent and selective histamine-3 receptor antagonists” (J Med Chem, 2012) are described below.

Data set [1] relates to Rattus norvegicus. Put plainly: Reversal of time-induced cognitive deficit in po dosed rats by novel object recognition test. Format: functional. The settings on record: read-out: MED.
A short description of data set [2]: Oral bioavailability in beagle dog at 10 mg/kg administered as single dose. Format: ADME, organism-based, Canis lupus familiaris. Particulars: in vivo.
Data set [3] in a line: Elimination half life in beagle dog at 2 mg/kg, iv administered as single bolus dose. Format: ADME, organism-based, Canis lupus familiaris. Also on record: dose 2 mg/kg, route intravenous. The settings on record: in vivo, read-out: beta t1/2 (converted). The method in brief: (§1)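 Male beagle dogs received a single intravenous bolus dose of 2 mg/kg. Plasma clearance, volume of distribution and elimination half-life were determined.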

The nature of data set [4]: Volume of distribution in beagle dog at 2 mg/kg, iv administered as single bolus dose. Format: ADME, organism-based, Canis lupus familiaris. Also on record: dose 2 mg/kg, route intravenous. The settings on record: in vivo. The method in brief:
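Male beagle dogs, single intravenous bolus 2 mg/kg. Plasma pharmacokinetics.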

Data set [5] is described as follows: AUC (0 to infinity) in Long Evans rat at 10 mg/kg, po administered as single dose. On the set-up: dose 10 mg/kg, route oral, time infinity. Particulars: plasma. Format: ADME, organism-based. Summed up:
(§2)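 Male Long Evans rats received one oral dose of 10 mg/kg, formulated in 2% Tween/0.5% methyl cellulose in water. Plasma pharmacokinetic parameters were derived from this single dose.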

A short description of data set [6]: Clearance in beagle dog at 2 mg/kg, iv administered as single bolus dose. It is filed as ADME, organism-based, Canis lupus familiaris. Also on record: dose 2 mg/kg, route intravenous. The settings on record: in vivo. Summed up: as §1
A short description of data set [7]: Cmax in Long Evans rat at 10 mg/kg, po administered as single dose. It is filed as ADME, organism-based. Also on record: dose 10 mg/kg, route oral. The settings on record: in vivo. The method in brief: as §2
Data set [8] can be described thus: Oral bioavailability in Long Evans rat at 10 mg/kg administered as single dose. It is filed as ADME, organism-based. The settings on record: in vivo. Summed up:
as §2

Data set [9] is described as follows: Tmax in Long Evans rat at 10 mg/kg, po administered as single dose. Format: ADME, organism-based. Also on record: dose 10 mg/kg, route oral. The settings on record: in vivo. Summed up: (§3)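 Male Long Evans rats, single oral dose 10 mg/kg in 2% Tween/0.5% methyl cellulose in water. Plasma pharmacokinetics.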
Data set [10] is described as follows: Terminal half life in Long Evans rat at 10 mg/kg, po administered as single dose. It is filed as ADME, organism-based. Also on record: dose 10 mg/kg, route oral. The settings on record: in vivo, read-out: beta t1/2 (converted). Summed up: as §3
The nature of data set [11]: Elimination half life in Long Evans rat at 2 mg/kg, iv administered as single bolus dose. Format: ADME, organism-based. Also on record: dose 2 mg/kg, route intravenous. The settings on record: in vivo, read-out: beta t1/2 (converted). Summed up: (§4)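 Male Long Evans rats were given a single intravenous bolus of 2 mg/kg in DMSO/80% PEG 200. Clearance, volume of distribution and elimination half-life were derived.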

Data set [12] can be described thus: Volume of distribution in Long Evans rat at 2 mg/kg, iv administered as single bolus dose. It is filed as ADME, organism-based. Also on record: dose 2 mg/kg, route intravenous. The settings on record: in vivo. The method in brief: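 Male Long Evans rats, single intravenous bolus 2 mg/kg, vehicle DMSO/80% PEG 200. Plasma pharmacokinetics.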
Data set [13] can be described thus: Clearance in Long Evans rat at 2 mg/kg, iv administered as single bolus dose. Format: ADME, organism-based. On the set-up: dose 2 mg/kg, route intravenous. Particulars: in vivo. The method in brief: as §4
A further data set has as its system Salmonella typhimurium. Put plainly: Mutagenic activity in Salmonella typhimurium assessed as revertants by Ames test. It is filed as toxicity, organism-based. Particulars: salmonella enterica subsp. enterica serovar typhimurium. Summed up: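 Screening Ames bacterial reverse mutation assay in Salmonella typhimurium, run at multiple dosages.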
The test system of data set [14] is Canis familiaris. Put plainly: Toxicity in dog assessed as arrhythmia at 20 mg/kg/day administered for 14 days as repeat dose. Format: organism-based, Canis lupus familiaris. The settings on record: in vivo, 336 h. Summed up:
(§5)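 Dogs dosed for 14 days in a repeat-dose toxicity study at 20, 60 and 120 mg/kg/day. Clinical signs and QTc monitored.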

In data set [15] the test system is Canis familiaris. Put plainly: Toxicity in dog assessed as QTc prolongation at 20 mg/kg/day administered for 14 days as repeat dose. Format: organism-based, Canis lupus familiaris. The settings on record: in vivo, 336 h. The method in brief: as §5
In data set [16] the test system is Canis familiaris. As to the kind of experiment: Toxicity in dog assessed as convulsions at >/= 60 mg/kg/day administered for 14 days as repeat dose. It is filed as organism-based, Canis lupus familiaris. The settings on record: in vivo, 336 h. The method in brief: as §5
For data set [17], the system named is Rattus norvegicus. Put plainly: Toxicity in rat assessed as respiratory distress at 600 mg/kg/day administered for 14 days as repeat dose. Format: organism-based. Particulars: in vivo, 336 h.
The subject of data set [18] is Rattus norvegicus. As to the kind of experiment: Toxicity in rat assessed as epithelial hyperplasia at 600 mg/kg/day administered for 14 days as repeat dose. Format: organism-based. The settings on record: in vivo, 336 h.
Data set [19] in a line: Toxicity in rat. It is filed as organism-based. The settings on record: in vivo. Summed up: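 14-day repeat-dose study in rats at 60, 200 and 600 mg/kg/day, with clinical observation and tissue findings; maximum tolerated dose derived from findings across dose groups.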
The nature of data set [20]: Toxicity in dog. It is filed as organism-based, Canis lupus familiaris. The settings on record: in vivo. Summed up:
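14-day repeat-dose study in dogs at 20, 60 and 120 mg/kg/day, with clinical observation including cardiac rhythm and QTc; maximum tolerated dose derived from findings across dose groups.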

A further data set relates to Mus musculus. As to the kind of experiment: Reversal of MK-801-induced memory deficit in po dosed mice at measured after 24 hrs by social odor recognition test. Particulars: read-out: MED.
Data set [21] deals with Histamine H3 receptor (Homo sapiens, UniProt Q9Y5N1). Put plainly: Displacement of [3H]-(R)-alpha-methylhistamine from human H3 receptor expressed in HEK293T cells after 120 mins by scintillation counting. Format: cell-based, HEK-293T.
Sequence of Histamine H3 receptor (Homo sapiens, UniProt Q9Y5N1) (Q9Y5N1 whole entry): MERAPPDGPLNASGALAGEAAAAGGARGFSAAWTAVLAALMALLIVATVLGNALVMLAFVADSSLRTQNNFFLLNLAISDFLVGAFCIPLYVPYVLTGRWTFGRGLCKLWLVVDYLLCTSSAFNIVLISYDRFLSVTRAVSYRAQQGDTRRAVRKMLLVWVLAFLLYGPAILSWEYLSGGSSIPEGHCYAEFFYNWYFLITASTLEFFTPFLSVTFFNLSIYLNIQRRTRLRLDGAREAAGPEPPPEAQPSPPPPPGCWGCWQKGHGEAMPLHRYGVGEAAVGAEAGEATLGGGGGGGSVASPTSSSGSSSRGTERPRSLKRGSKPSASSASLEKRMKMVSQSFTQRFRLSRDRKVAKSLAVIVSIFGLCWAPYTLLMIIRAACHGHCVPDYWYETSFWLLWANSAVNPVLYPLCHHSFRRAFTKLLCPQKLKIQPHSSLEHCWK
Data set [22] deals with Histamine H3 receptor (Rattus norvegicus, UniProt Q9QYN8). Put plainly: Displacement of [3H]-(R)-alpha-methylhistamine from rat H3 receptor expressed in HEK293T cells after 120 mins by scintillation counting. It is filed as cell-based, HEK-293T.
Sequence of Histamine H3 receptor (Rattus norvegicus, UniProt Q9QYN8) (Q9QYN8 whole entry): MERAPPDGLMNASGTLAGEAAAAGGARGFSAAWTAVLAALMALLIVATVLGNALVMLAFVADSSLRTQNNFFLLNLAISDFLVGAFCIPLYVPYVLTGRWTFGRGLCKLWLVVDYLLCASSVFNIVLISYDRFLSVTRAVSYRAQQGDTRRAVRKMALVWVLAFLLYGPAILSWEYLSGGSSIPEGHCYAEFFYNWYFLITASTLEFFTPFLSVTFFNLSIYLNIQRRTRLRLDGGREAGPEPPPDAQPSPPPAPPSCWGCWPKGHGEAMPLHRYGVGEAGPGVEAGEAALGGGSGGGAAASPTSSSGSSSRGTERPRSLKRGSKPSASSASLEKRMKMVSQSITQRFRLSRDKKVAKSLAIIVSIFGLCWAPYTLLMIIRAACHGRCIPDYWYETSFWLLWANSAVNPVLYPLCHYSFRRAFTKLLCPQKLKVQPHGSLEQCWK
The target of a further data set is CYP3A4 (Homo sapiens, UniProt P08684). Put plainly: Inhibition of CYP3A4 at 3 uM. Format: ADME.
Sequence of CYP3A4 (P08684 whole entry): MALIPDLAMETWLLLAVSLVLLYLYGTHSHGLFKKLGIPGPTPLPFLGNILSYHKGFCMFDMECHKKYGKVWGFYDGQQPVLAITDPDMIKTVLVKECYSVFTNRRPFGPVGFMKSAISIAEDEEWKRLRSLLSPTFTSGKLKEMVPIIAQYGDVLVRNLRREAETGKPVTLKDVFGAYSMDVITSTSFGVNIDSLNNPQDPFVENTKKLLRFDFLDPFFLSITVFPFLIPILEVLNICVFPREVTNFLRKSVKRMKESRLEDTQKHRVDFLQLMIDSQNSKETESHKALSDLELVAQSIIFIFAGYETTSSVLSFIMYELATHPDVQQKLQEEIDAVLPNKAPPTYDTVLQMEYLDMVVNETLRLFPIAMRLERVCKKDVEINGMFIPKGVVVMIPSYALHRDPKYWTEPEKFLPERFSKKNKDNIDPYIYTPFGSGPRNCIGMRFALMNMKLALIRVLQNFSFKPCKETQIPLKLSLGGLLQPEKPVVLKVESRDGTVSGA

On to `CN(C)C(=O)c1ccc(-c2ccc3c(c2)CCN(CCN2CCCC2)C3=O)cc1.Cl`, for which the minimal effective dose in the data set with Rattus norvegicus [1] and in the data set on Mus musculus was 1 mg/kg in each case. The bioavailability in [2] worked out at 57%; in data set [8], 85%. The half-life was 96 min in data set [3], 48 min in [10] and 18 min in [11]. The Vd worked out at 3.1 L/kg in data set [4] and 2.1 L/kg in data set [12]. In [5], this compound yielded an AUC(0-inf) of 1650 ng·h/mL. The clearance in data set [6] stood at 23 mL/min/kg; in data set [13] it was 87 mL/min/kg. This compound returned a Cmax in data set [7] of 989 ng/mL. In data set [9], the Tmax came out at 18 min. The Activity result in the data set with Salmonella typhimurium was “Non-toxic”; in the data set on Canis familiaris [14] it was “Toxic”; with Canis familiaris [15], “Toxic”; in the data set with Canis familiaris [16], “Toxic”; with Rattus norvegicus [17] it was “Toxic”; with Rattus norvegicus [18], “Toxic”. The values for the MTD in data set [19] and in [20] were 200 mg/kg/day and 20 mg/kg/day, respectively.
As for `O=C1c2ccc(-c3ccc(F)cc3)cc2CCN1CCN1CCCCCC1`, the Ki at Histamine H3 receptor [21] is 5.7 nM; on Histamine H3 receptor [22], 47 nM. On CYP3A4, this compound had an inhibition at 3 µM of 47%.
